Laboratory results published in ChEMBL document CHEMBL5712070, “Discovery of a chemical probe for the L3MBTL3 methyllysine reader domain” (Nat Chem Biol, 2013).
Activity calls are given as the source filed them. The rule behind the calls is not given here.

Assays:
Homo sapiens = species on record: Homo sapiens; experiment: Binding affinity to L3MBTL3 D381A mutant (unknown origin) by ITC assay
[1] = target: Muscarinic acetylcholine receptor M1 (Homo sapiens) (UniProt P11229); experiment: Agonist activity at human M1 receptor; assay type: functional
[2] = target: Lethal(3)malignant brain tumor-like protein 4 (Homo sapiens, UniProt Q8NA19); experiment: Inhibition of MBT domain containing L3MBTL4 (unknown origin) using H4K20me2 peptide by Alpha-Screen methylated histone peptide competition assay
[3] = Cytotoxicity in HEK293T/17 cells assessed as effect on cell viability up to 100 uM incubated for 24 hrs by CellTiter-Glo luminescent cell viability assay; assay type: toxicity, cell-based; conditions: human, hek293t/17, 24 h
[4] = Stability in HEK293T/17 cells assessed as compound degradation after 72 hrs in presence of in cell media; assay type: ADME, cell-based; conditions: human, hek293t/17, 72 h
How it was run: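 Compound incubated in cell medium with or without HEK293 cells for 72 hours, then examined for degradation products.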

[5] = target: T1, Lethal(3)malignant brain tumor-like protein 3 (Homo sapiens, UniProt Q96JM7); experiment: Inhibition of GFP-3MBT tagged L3MBTL3 (unknown origin) expressed in HEK293 cells assessed as reduction in recovery of fluorescence intensity measured up to 60 secs by FRAP assay
T1 sequence (Q96JM7 whole entry): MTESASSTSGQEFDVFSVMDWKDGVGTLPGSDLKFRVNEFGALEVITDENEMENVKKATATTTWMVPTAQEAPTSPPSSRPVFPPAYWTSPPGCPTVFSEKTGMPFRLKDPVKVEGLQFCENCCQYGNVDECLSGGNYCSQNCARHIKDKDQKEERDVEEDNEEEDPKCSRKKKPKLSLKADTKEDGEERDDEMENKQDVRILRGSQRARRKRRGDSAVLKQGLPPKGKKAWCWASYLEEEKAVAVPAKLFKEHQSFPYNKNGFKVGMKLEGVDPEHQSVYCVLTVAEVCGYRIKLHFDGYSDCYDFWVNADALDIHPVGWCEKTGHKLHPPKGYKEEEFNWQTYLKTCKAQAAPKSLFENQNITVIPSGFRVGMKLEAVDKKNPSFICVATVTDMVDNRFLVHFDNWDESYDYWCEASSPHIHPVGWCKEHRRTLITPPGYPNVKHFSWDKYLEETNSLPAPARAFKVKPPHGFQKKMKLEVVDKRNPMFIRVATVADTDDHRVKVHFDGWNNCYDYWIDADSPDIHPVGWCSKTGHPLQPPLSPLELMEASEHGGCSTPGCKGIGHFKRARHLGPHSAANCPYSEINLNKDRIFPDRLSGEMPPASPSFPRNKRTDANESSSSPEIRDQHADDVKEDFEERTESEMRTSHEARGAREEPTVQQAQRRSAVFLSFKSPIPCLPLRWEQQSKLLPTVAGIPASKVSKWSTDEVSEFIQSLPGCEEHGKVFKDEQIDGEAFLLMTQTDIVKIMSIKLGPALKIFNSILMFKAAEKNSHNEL

[6] = target: E3 ubiquitin-protein ligase UHRF1 (Homo sapiens, UniProt Q96T88); experiment: Inhibition of tudor domain containing UHRF1 (unknown origin) using H4K20me2 peptide by Alpha-Screen methylated histone peptide competition assay
TP53-binding protein 1 = TP53-binding protein 1 (Homo sapiens, UniProt Q12888); experiment: Binding affinity to 53BP1 (unknown origin) by ITC assay
[7] = target: Mortality factor 4-like protein 1 (Homo sapiens, UniProt Q9UBU8); experiment: Binding affinity to MRG15 (unknown origin) by ITC assay
[8] = target: Sodium-dependent dopamine transporter (Homo sapiens, UniProt Q01959); experiment: Inhibition of DAT (unknown origin) by radioligand binding assay
[9] = target: Muscarinic acetylcholine receptor M2 (Homo sapiens, UniProt P08172); experiment: Inhibition of M2 receptor (unknown origin) by radioligand binding assay
How it was run: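 Radioligand competition binding; the value is reported as a Ki.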

[10] = target: Muscarinic acetylcholine receptor M4 (Homo sapiens, UniProt P08173); experiment: Inhibition of M4 receptor (unknown origin) by radioligand binding assay
[11] = target: T2, Muscarinic acetylcholine receptor M1 (Homo sapiens, UniProt P11229); experiment: Inhibition of M1 receptor (unknown origin) by Ca2+ mobilization assay; assay type: functional
T2 sequence (P11229 whole entry): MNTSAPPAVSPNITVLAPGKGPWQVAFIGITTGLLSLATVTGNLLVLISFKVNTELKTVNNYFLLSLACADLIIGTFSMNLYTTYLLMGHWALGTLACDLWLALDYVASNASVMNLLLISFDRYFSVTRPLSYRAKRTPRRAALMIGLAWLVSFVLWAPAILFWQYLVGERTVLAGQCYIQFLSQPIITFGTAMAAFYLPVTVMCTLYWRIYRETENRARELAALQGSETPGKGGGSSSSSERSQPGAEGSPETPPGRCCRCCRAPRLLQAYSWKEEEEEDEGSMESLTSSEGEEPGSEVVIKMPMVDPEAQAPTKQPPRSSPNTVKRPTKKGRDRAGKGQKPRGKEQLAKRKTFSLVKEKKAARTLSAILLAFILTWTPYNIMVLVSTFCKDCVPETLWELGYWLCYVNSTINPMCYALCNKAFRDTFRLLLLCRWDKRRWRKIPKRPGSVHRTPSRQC

[12] = target: T3, Lethal(3)malignant brain tumor-like protein 3 (Homo sapiens) (UniProt Q96JM7); experiment: Binding affinity to GFP-tagged full length L3MBTL3 (unknown origin) assessed as protein half life at 1 uM
T3 sequence (whole entry): T1 sequence (Q96JM7 whole entry)

[13] = target: T3, Lethal(3)malignant brain tumor-like protein 3 (Homo sapiens); conditions: dose 0.5 µM
[14] = target: T3, Lethal(3)malignant brain tumor-like protein 3 (Homo sapiens); conditions: dose 0.05 µM
[15] = target: T3, Lethal(3)malignant brain tumor-like protein 3 (Homo sapiens); conditions: dose 0.01 µM
[16] = target: T1, Lethal(3)malignant brain tumor-like protein 3; experiment: Binding affinity to GFP-3MBT tagged L3MBTL3 (unknown origin) assessed as diffusion coefficient at 0.5 uM (reference value: 0.1272 um2/s)
[17] = target: T1, Lethal(3)malignant brain tumor-like protein 3; experiment: Binding affinity to GFP-tagged full length L3MBTL3 (unknown origin) assessed as diffusion coefficient at 1 uM (reference value: 0.037549815 um2/s)
[18] = target: T1, Lethal(3)malignant brain tumor-like protein 3; experiment: Binding affinity to GFP-tagged full length L3MBTL3 (unknown origin) assessed as diffusion coefficient at 0.5 uM (reference value: 0.037549815 um2/s)
[19] = target: T1, Lethal(3)malignant brain tumor-like protein 3; experiment: Binding affinity to GFP-tagged full length L3MBTL3 (unknown origin) assessed as diffusion coefficient at 0.01 uM (reference value: 0.037549815 um2/s)

Chain of Muscarinic acetylcholine receptor M2 (P08172 whole entry): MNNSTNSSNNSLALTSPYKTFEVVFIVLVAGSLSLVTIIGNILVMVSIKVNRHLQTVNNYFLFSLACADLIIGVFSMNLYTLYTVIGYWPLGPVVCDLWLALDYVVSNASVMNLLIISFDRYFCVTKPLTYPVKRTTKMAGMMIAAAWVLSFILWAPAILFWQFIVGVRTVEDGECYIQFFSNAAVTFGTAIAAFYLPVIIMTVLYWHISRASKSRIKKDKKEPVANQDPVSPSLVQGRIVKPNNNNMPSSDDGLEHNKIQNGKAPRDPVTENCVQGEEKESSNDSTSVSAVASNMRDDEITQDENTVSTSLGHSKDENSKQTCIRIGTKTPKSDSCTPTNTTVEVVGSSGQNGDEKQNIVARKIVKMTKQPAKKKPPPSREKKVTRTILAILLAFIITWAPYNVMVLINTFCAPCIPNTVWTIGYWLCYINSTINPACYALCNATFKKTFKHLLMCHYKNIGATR
Chain of Lethal(3)malignant brain tumor-like protein 4 (Q8NA19 whole entry, the tested form may be a part): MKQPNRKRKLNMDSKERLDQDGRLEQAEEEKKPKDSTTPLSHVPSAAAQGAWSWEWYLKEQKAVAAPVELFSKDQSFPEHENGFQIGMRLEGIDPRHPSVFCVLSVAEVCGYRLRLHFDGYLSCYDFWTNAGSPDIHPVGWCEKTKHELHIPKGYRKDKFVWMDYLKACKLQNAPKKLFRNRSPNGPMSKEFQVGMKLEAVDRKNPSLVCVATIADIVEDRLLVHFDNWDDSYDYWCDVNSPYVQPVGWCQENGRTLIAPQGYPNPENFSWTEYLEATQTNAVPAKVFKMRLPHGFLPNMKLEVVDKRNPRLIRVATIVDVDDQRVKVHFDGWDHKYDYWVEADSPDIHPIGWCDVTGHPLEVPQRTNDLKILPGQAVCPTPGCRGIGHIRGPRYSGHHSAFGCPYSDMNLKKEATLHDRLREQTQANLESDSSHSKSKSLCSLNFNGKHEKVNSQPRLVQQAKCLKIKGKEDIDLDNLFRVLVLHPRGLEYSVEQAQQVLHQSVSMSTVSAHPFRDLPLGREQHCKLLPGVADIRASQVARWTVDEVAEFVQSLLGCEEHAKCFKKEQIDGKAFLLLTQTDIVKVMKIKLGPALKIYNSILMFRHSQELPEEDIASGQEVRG
Chain of Sodium-dependent dopamine transporter (Q01959 whole entry): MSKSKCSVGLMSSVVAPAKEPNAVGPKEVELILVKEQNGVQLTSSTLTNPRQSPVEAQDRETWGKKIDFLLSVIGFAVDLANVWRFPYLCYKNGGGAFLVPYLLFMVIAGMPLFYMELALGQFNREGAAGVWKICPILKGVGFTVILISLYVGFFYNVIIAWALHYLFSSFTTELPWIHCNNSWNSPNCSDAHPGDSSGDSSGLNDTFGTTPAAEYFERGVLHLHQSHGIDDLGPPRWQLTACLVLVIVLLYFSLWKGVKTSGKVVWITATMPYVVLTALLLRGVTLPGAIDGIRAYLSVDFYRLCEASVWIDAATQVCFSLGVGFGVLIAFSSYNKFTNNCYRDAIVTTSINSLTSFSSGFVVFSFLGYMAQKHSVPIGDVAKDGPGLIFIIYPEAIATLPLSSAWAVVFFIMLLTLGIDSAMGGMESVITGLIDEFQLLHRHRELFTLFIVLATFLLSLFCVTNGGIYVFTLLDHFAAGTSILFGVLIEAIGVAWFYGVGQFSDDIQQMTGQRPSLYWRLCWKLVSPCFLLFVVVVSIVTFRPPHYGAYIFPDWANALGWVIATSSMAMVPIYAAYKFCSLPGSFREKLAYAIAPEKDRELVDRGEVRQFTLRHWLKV
Chain of TP53-binding protein 1 (Q12888 whole entry): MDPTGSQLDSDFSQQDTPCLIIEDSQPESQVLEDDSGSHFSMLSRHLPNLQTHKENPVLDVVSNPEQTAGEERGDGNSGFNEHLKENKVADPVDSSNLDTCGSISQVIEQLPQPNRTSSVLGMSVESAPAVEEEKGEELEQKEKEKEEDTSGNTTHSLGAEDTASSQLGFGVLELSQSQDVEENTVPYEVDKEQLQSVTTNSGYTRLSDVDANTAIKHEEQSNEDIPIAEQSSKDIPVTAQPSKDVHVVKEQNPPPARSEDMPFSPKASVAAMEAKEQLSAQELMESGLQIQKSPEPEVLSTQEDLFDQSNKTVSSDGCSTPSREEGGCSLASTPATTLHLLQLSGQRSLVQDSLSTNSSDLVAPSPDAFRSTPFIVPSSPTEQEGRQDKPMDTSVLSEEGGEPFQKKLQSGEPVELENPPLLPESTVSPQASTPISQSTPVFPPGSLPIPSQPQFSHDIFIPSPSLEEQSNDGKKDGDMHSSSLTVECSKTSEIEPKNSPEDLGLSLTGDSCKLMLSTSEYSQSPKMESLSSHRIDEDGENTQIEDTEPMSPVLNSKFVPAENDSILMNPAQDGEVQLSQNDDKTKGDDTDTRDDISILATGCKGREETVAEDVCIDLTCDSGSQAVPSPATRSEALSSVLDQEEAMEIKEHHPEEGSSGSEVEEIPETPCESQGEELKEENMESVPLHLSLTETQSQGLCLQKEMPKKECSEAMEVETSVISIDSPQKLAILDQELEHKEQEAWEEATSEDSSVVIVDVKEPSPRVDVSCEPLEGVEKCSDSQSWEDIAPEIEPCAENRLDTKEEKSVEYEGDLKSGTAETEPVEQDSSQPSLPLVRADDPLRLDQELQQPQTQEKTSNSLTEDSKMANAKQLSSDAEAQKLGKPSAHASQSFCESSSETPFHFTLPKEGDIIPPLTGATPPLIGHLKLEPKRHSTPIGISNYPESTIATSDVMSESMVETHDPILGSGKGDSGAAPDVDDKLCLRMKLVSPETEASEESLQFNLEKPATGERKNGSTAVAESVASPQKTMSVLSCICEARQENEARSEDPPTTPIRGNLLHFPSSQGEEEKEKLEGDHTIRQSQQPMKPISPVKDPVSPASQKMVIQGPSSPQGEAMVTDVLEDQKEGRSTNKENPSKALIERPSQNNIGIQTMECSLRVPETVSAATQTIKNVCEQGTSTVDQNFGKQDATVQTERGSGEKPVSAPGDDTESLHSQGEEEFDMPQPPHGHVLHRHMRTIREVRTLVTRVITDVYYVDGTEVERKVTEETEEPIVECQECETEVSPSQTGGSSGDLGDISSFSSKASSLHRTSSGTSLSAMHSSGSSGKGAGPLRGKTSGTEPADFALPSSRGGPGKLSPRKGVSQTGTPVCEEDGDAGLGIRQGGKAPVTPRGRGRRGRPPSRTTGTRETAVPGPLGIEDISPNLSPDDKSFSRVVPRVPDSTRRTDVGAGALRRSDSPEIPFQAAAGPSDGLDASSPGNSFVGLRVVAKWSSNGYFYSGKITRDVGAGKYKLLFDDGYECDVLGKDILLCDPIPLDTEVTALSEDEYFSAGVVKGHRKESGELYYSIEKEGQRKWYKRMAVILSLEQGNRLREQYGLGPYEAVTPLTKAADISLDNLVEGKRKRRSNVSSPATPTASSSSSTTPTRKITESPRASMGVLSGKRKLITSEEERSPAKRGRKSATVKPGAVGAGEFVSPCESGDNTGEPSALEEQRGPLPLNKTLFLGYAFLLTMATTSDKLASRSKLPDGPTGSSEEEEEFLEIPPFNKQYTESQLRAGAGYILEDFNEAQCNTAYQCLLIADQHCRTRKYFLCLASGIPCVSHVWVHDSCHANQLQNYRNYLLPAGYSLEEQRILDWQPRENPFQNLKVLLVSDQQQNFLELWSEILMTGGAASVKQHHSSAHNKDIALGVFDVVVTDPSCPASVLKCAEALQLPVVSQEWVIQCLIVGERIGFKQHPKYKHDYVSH
Chain of Mortality factor 4-like protein 1 (Q9UBU8 whole entry): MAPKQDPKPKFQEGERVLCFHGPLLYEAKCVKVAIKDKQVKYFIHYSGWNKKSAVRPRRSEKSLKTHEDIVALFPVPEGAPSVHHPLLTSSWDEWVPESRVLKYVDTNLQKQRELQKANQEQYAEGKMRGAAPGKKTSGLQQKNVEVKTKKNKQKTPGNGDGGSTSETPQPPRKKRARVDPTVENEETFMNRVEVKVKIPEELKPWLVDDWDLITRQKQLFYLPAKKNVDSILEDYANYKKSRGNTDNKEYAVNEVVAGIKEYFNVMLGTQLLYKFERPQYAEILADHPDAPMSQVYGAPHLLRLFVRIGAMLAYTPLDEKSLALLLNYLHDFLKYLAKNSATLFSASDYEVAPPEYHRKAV
Chain of E3 ubiquitin-protein ligase UHRF1 (Q96T88 whole entry, the tested form may be a part): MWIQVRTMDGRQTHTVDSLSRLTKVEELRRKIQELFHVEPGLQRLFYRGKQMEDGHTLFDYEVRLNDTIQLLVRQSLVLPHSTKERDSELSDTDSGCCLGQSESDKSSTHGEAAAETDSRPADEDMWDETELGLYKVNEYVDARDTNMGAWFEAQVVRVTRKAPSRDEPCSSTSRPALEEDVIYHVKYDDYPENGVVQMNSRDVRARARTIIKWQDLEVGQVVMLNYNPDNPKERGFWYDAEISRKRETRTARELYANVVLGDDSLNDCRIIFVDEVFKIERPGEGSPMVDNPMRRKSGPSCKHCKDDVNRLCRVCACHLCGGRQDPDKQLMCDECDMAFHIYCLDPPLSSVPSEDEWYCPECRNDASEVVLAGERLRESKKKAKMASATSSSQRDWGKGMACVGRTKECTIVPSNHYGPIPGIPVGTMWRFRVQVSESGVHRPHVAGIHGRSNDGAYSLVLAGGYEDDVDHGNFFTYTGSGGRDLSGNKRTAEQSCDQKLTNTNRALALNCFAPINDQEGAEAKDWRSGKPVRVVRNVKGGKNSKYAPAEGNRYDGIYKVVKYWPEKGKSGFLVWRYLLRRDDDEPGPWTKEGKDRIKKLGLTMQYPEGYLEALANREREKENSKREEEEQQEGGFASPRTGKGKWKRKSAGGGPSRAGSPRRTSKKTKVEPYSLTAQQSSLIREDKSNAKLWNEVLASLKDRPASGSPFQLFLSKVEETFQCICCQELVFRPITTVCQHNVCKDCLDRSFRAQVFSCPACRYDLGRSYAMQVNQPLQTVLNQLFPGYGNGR

SMILES: O=C(c1ccc(C(=O)N2CCC(N3CCCC3)CC2)c(Nc2ccccc2)c1)N1CCC(N2CCCC2)CC1
- Activity (Homo sapiens): inactive
- Activity [1]: inactive
- IC50 [2]: 11 µM
- Activity [3]: Non-Toxic
- Stability [4]: Stable
- IC50 [5]: 0.05 µM
- IC50 [6]: > 30 µM
- Kd (TP53-binding protein 1): > 31 µM
- Kd [7]: 28.9 µM
- Ki [8]: > 10 µM
- Ki [9]: 0.072 µM
- Ki [10]: 0.4 µM
- IC50 [11]: 3.5 µM
- T1/2 [12]: 19.9 s
- T1/2 [13]: 20.3 s
- T1/2 [14]: 6.5 s
- T1/2 [15]: 7 s
- Diffusion coefficient [16]: 0.297 um2/s
- Diffusion coefficient [17]: 0.051 um2/s
- Diffusion coefficient [18]: 0.05 um2/s
- Diffusion coefficient [19]: 0.043 um2/s
